Columns and labels:
[1] = tested on: Mycobacterium tuberculosis; assay: Antibacterial activity against Mycobacterium tuberculosis H37Rv ATCC 27294T assessed as amikacin MIC at 16 ug/ml after 7 days by microdilution checkerboard assay; type: functional; conditions: 168 h
Outline: (§1)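 Two-dimensional checkerboard in H37Rv at 10^5 CFU/ml in MB7H9/OADC. Partner drug (amikacin, EtBr, isoniazid, ofloxacin or rifampin) two-fold serially diluted across columns 3-11. Test compound two-fold serially diluted down rows 2-6. Plates incubated 7 days at 37 °C, then MTT added overnight. […] Run in triplicate.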

[2] = tested on: Mycobacterium tuberculosis; assay: Antibacterial activity against Mycobacterium tuberculosis H37Rv ATCC 27294T assessed as isoniazid MIC at 1 ug/ml after 7 days by microdilution checkerboard assay; type: functional; conditions: 168 h; outline: as §1
[3] = tested on: Mycobacterium tuberculosis; assay: Antibacterial activity against Mycobacterium tuberculosis H37Rv ATCC 27294T assessed as ofloxacin MIC at 8 ug/ml after 7 days by microdilution checkerboard assay; type: functional; conditions: 168 h; outline: as §1
[4] = tested on: Mycobacterium tuberculosis; assay: Antibacterial activity against Mycobacterium tuberculosis H37Rv ATCC 27294T assessed as isoniazid MIC at 8 ug/ml after 7 days by microdilution checkerboard assay; type: functional; conditions: 168 h; outline: as §1
[5] = tested on: Mycobacterium tuberculosis; assay: Antibacterial activity against Mycobacterium tuberculosis H37Rv ATCC 27294T assessed as ofloxacin MIC at 64 ug/ml after 7 days by microdilution checkerboard assay; type: functional; conditions: 168 h; outline: as §1
[6] = tested on: Mycobacterium tuberculosis; assay: Antibacterial activity against Mycobacterium tuberculosis H37Rv ATCC 27294T assessed as isoniazid MIC at 4 ug/ml after 7 days by microdilution checkerboard; type: functional; conditions: 168 h; outline: as §1
[7] = tested on: Mycobacterium tuberculosis; assay: Antibacterial activity against Mycobacterium tuberculosis H37Rv ATCC 27294T assessed as amikacin MIC at 1 ug/ml after 7 days by microdilution checkerboard assay; type: functional; conditions: 168 h; outline: as §1
[8] = tested on: Mycobacterium tuberculosis; assay: Antibacterial activity against Mycobacterium tuberculosis H37Rv ATCC 27294T assessed as ethidium bromide MIC at 64 ug/ml after 7 days by microdilution checkerboard assay; type: functional; conditions: 168 h; outline: as §1
[9] = tested on: Mycobacterium tuberculosis; assay: Antibacterial activity against Mycobacterium tuberculosis H37Rv ATCC 27294T assessed as isoniazid MIC at 2 ug/ml after 7 days by microdilution checkerboard assay; type: functional; conditions: 168 h; outline: as §1
[10] = tested on: Mycobacterium tuberculosis; assay: Antibacterial activity against Mycobacterium tuberculosis H37Rv ATCC 27294T assessed as rifampin MIC at 4 ug/ml after 7 days by microdilution checkerboard assay; type: functional; conditions: 168 h
Outline: (§2)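 M. tuberculosis H37Rv grown in MB7H9 + 10% OADC at 37 °C to OD600 0.8; plates inoculated at 10^5 CFU/ml. Rifampicin two-fold serially diluted across columns, test compound two-fold diluted down rows (two-dimensional checkerboard). Sealed, 37 °C for seven days, then MTT added and incubated overnight. MIC read as no colour change. Triplicate.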

[11] = tested on: Mycobacterium tuberculosis; assay: Antibacterial activity against Mycobacterium tuberculosis H37Rv ATCC 27294T assessed as amikacin MIC at 64 ug/ml after 7 days by microdilution checkerboard assay; type: functional; conditions: 168 h; outline: as §1
[12] = tested on: Mycobacterium tuberculosis; assay: Antibacterial activity against Mycobacterium tuberculosis H37Rv ATCC 27294T assessed as rifampin MIC at 2 ug/ml after 7 days by microdilution checkerboard assay; type: functional; conditions: 168 h; outline: as §2
[13] = Cytotoxicity against human MDM assessed as cell viability after 3 days by Alamar blue dye-based fluorocytometric analysis relative to control; conditions: 72 h
[14] = tested on: Mycobacterium tuberculosis; assay: Antibacterial activity against Mycobacterium tuberculosis H37Rv ATCC 27294T assessed as rifampin MIC at 64 ug/ml after 7 days by microdilution checkerboard assay; type: functional; conditions: 168 h; outline: as §2
[15] = tested on: Mycobacterium tuberculosis; assay: Antibacterial activity against Mycobacterium tuberculosis H37Rv ATCC 27294T assessed as ethidium bromide MIC at 32 ug/ml after 7 days by microdilution checkerboard assay; type: functional; conditions: 168 h; outline: as §1
[16] = tested on: Mycobacterium tuberculosis; assay: Antibacterial activity against Mycobacterium tuberculosis H37Rv ATCC 27294T assessed as isoniazid MIC at 16 ug/ml after 7 days by microdilution checkerboard assay; type: functional; conditions: 168 h; outline: as §1
[17] = tested on: Mycobacterium tuberculosis; assay: Antibacterial activity against Mycobacterium tuberculosis H37Rv ATCC 27294T assessed as ethidium bromide MIC at 4 ug/ml after 7 days by microdilution checkerboard assay; type: functional; conditions: 168 h; outline: as §1
[18] = tested on: Mycobacterium tuberculosis; assay: Antibacterial activity against Mycobacterium tuberculosis H37Rv ATCC 27294T assessed as amikacin MIC at 8 ug/ml after 7 days by microdilution checkerboard assay; type: functional; conditions: 168 h; outline: as §1
[19] = tested on: Mycobacterium tuberculosis; assay: Antibacterial activity against Mycobacterium tuberculosis H37Rv ATCC 27294T assessed as rifampin MIC at 32 ug/ml after 7 days by microdilution checkerboard assay; type: functional; conditions: 168 h; outline: as §2
[20] = tested on: Mycobacterium tuberculosis; assay: Antibacterial activity against Mycobacterium tuberculosis H37Rv ATCC 27294T assessed as isoniazid MIC at 32 ug/ml after 7 days by microdilution checkerboard assay; type: functional; conditions: 168 h; outline: as §1
[21] = tested on: Mycobacterium tuberculosis; assay: Antibacterial activity against Mycobacterium tuberculosis H37Rv ATCC 27294T assessed as ethidium bromide MIC at 16 ug/ml after 7 days by microdilution checkerboard assay; type: functional; conditions: 168 h; outline: as §1
[22] = tested on: Mycobacterium tuberculosis; assay: Antibacterial activity against Mycobacterium tuberculosis H37Rv ATCC 27294T assessed as rifampin MIC at 1 ug/ml after 7 days by microdilution checkerboard assay; type: functional; conditions: 168 h; outline: as §2
[23] = tested on: Mycobacterium tuberculosis; assay: Antibacterial activity against Mycobacterium tuberculosis H37Rv ATCC 27294T assessed as ethidium bromide MIC at 1 ug/ml after 7 days by microdilution checkerboard assay; type: functional; conditions: 168 h; outline: as §1
[24] = tested on: Mycobacterium tuberculosis; assay: Antibacterial activity against Mycobacterium tuberculosis H37Rv ATCC 27294T assessed as rifampin MIC at 8 ug/ml after 7 days by microdilution checkerboard assay; type: functional; conditions: 168 h; outline: as §2
[25] = tested on: Mycobacterium tuberculosis; assay: Antibacterial activity against Mycobacterium tuberculosis H37Rv ATCC 27294T assessed as ethidium bromide MIC at 2 ug/ml after 7 days by microdilution checkerboard assay; type: functional; conditions: 168 h; outline: as §1
[26] = tested on: Mycolicibacterium smegmatis; assay: Anti-tubercular activity against Mycobacterium smegmatis MC2 155 ATCC 700084 after 3 days by microdilution method; type: functional; conditions: MC2 155 ATCC 700084, 72 h
Outline: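 M. smegmatis mc2155 grown in MB7H9 + 10% OADC at 37 °C with shaking to OD600 0.8. Inoculum set to 0.5 McFarland, diluted 1:100, and mixed 1:1 with two-fold serial dilutions in MB7H9. Plates incubated 3 days at 37 °C with growth and sterility controls. MIC taken as the lowest concentration with no visible growth.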

[27] = tested on: Mycobacterium tuberculosis; assay: Antibacterial activity against Mycobacterium tuberculosis H37Rv ATCC 27294T assessed as ofloxacin MIC at 4 ug/ml after 7 days by microdilution checkerboard assay; type: functional; conditions: 168 h; outline: as §1
[28] = tested on: Mycobacterium tuberculosis; assay: Antibacterial activity against Mycobacterium tuberculosis H37Rv ATCC 27294T assessed as rifampin MIC at 16 ug/ml after 7 days by microdilution checkerboard assay; type: functional; conditions: 168 h; outline: as §2
[29] = tested on: Mycobacterium tuberculosis; assay: Antibacterial activity against Mycobacterium tuberculosis H37Rv ATCC 27294T assessed as ofloxacin MIC at 1 ug/ml after 7 days by microdilution checkerboard assay; type: functional; conditions: 168 h; outline: as §1
[30] = tested on: Mycobacterium tuberculosis; assay: Antibacterial activity against Mycobacterium tuberculosis H37Rv ATCC 27294T assessed as amikacin MIC at 4 ug/ml after 7 days by microdilution checkerboard assay; type: functional; conditions: 168 h; outline: as §1
[31] = tested on: Mycobacterium tuberculosis; assay: Anti-tubercular activity against Mycobacterium tuberculosis H37Rv ATCC 27294T after 7 days by mircodilution method; type: functional; conditions: 168 h
Outline: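 H37Rv grown static in MB7H9 + 10% OADC at 37 °C to OD600 0.8, then diluted to about 10^5 cells/ml. Mixed 1:1 with two-fold serial dilutions in MB7H9/OADC and incubated 7 days at 37 °C. MTT added to final 2.5% and plates incubated overnight. MIC is the lowest concentration with no colour change. Run in triplicate.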

[32] = tested on: Mycobacterium tuberculosis; assay: Antibacterial activity against Mycobacterium tuberculosis H37Rv ATCC 27294T assessed as ethidium bromide MIC at 8 ug/ml after 7 days by microdilution checkerboard assay; type: functional; conditions: 168 h; outline: as §1
[33] = tested on: Mycobacterium tuberculosis; assay: Antibacterial activity against Mycobacterium tuberculosis H37Rv ATCC 27294T assessed as amikacin MIC at 2 ug/ml after 7 days by microdilution checkerboard assay; type: functional; conditions: 168 h; outline: as §1
[34] = tested on: Mycobacterium tuberculosis; assay: Antibacterial activity against Mycobacterium tuberculosis H37Rv ATCC 27294T assessed as ofloxacin MIC at 32 ug/ml after 7 days by microdilution checkerboard assay; type: functional; conditions: 168 h; outline: as §1
[35] = tested on: Mycobacterium tuberculosis; assay: Antibacterial activity against Mycobacterium tuberculosis H37Rv ATCC 27294T assessed as ofloxacin MIC at 2 ug/ml after 7 days by microdilution checkerboard assay; type: functional; conditions: 168 h; outline: as §1
[36] = tested on: Mycobacterium tuberculosis; assay: Antibacterial activity against Mycobacterium tuberculosis H37Rv ATCC 27294T assessed as ofloxacin MIC at 16 ug/ml after 7 days by microdilution checkerboard assay; type: functional; conditions: 168 h; outline: as §1
[37] = tested on: Mycobacterium tuberculosis; assay: Antibacterial activity against Mycobacterium tuberculosis H37Rv ATCC 27294T assessed as amikacin MIC at 32 ug/ml after 7 days by microdilution checkerboard assay; type: functional; conditions: 168 h; outline: as §1
[38] = tested on: Mycobacterium tuberculosis; assay: Antibacterial activity against Mycobacterium tuberculosis H37Rv ATCC 27294T assessed as isoniazid MIC at 64 ug/ml after 7 days by microdilution checkerboard assay; type: functional; conditions: 168 h; outline: as §1

CCCSc1nnc(COc2ccccc2C2=NOC(c3ccc(Cl)cc3Cl)C2)n1NC(=O)c1ccccc1 (stereo not drawn)
0.5 µg/mL: MIC [22]
0.1 µg/mL: MIC [2] | MIC [4] | MIC [6] | MIC [9] | MIC [16] | MIC [20]
2 µg/mL: MIC [1] | MIC [3] | MIC [7] | MIC [18] | MIC [26] | MIC [27] | MIC [29] | MIC [30] | MIC [33] | MIC [35] | MIC [36]
0.25 µg/mL: MIC [10] | MIC [12] | MIC [24] | MIC [28]
1 µg/mL: MIC [5] | MIC [11] | MIC [34] | MIC [37]
12.5 µg/mL: MIC [15] | MIC [17] | MIC [21] | MIC [23] | MIC [25] | MIC [32]
0.125 µg/mL: MIC [19]
6.25 µg/mL: MIC [8]
14.8 µg/mL: IC50 [13]
0.05 µg/mL: MIC [38]
32 µg/mL: MIC [31]
0.0312 µg/mL: MIC [14]

Reference: ChEMBL document CHEMBL3758168, “Hybrid triazoles: Design and synthesis as potential dual inhibitor of growth and efflux inhibition in tuberculosis” (Eur J Med Chem, 2016)
